Experiments:
Assay type in all cases: organism-based
[1] = target: T1, Angiotensin-converting enzyme (Rattus norvegicus) (UniProt P47820); test: Compound was tested for plasma inhibition of Angiotensin I converting enzyme activity in the conscious rat. Expressed as Inhibition of AI pressor response at 6 hr at a dose of 12.8 mg/kg po; design: dose 12.8 mg/kg
T1 sequence (whole entry): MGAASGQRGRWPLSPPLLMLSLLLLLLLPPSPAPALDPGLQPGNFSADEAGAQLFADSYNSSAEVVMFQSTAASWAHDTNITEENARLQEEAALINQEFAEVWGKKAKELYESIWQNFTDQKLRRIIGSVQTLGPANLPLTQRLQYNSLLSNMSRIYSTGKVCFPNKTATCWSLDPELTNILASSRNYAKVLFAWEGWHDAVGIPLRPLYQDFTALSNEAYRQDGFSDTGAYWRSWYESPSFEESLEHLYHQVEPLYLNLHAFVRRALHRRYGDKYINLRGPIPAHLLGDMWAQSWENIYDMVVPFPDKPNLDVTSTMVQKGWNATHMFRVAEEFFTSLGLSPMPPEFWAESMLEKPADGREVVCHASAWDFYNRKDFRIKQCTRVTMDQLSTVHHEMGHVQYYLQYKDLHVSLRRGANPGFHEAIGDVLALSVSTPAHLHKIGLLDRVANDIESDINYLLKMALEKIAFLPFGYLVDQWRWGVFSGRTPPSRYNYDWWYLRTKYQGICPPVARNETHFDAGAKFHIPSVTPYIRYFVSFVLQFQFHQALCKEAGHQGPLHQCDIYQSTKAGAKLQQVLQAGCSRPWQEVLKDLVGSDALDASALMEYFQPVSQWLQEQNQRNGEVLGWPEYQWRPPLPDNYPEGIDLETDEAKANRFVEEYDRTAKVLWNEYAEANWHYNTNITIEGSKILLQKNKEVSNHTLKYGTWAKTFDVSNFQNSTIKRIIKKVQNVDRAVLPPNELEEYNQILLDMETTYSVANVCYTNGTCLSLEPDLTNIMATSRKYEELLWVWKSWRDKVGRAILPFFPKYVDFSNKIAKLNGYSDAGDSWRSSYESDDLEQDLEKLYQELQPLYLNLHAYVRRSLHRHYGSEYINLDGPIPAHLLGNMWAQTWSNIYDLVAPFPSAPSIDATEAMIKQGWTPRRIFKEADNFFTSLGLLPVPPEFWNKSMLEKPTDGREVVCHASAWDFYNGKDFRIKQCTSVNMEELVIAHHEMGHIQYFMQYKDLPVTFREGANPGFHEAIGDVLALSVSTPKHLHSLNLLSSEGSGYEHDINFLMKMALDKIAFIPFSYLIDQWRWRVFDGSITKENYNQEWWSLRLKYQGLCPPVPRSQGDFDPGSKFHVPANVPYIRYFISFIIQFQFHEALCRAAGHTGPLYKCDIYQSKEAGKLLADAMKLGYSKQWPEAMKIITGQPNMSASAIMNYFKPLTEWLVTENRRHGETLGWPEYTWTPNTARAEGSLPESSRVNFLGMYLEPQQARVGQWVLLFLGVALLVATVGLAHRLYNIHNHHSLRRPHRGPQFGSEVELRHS
Summary of the method: (§1)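 Male conscious normotensive Sprague-Dawley rats (275-390 g), prepared under methohexital sodium (75 mg/kg ip) with femoral arterial and venous catheters. The next day, pressor responses to three angiotensin-I challenges (300 ng/kg iv) were recorded. Compound was then given orally and angiotensin-I challenges were repeated at set times. Percent inhibition is relative to the mean of the three baseline responses.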

[2] = target: T1, Angiotensin-converting enzyme (Rattus norvegicus); test: Compound was tested for plasma inhibition of Angiotensin I converting enzyme activity in the conscious rat. Expressed as Inhibition of AI pressor response at 1 hr at a dose of 12.8 mg/kg po; design: dose 12.8 mg/kg
Summary of the method: (§2)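 Male conscious normotensive Sprague-Dawley rats (275-390 g), given femoral arterial and venous catheters under methohexital sodium (75 mg/kg ip) anesthesia. Next day, pressor responses to three angiotensin-I challenges (300 ng/kg iv) recorded by direct arterial pressure. Compound then dosed orally, and AI challenge repeated at set times. Each post-dose response compared with the mean of the three baseline responses, giving % inhibition.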

[3] = target: T1, Angiotensin-converting enzyme (Rattus norvegicus); test: Compound was tested for plasma inhibition of Angiotensin I converting enzyme activity in the conscious rat. Expressed as Inhibition of AI pressor response at 2 hr at a dose of 12.8 mg/kg po; design: dose 12.8 mg/kg; summary of the method: as §2
[4] = target: T1, Angiotensin-converting enzyme (Rattus norvegicus); test: Compound was tested for plasma inhibition of Angiotensin I converting enzymeb activity in the conscious rat. Expressed as Inhibition of AI pressor response at 4 hr at a dose of 12.8 mg/kg po; design: dose 12.8 mg/kg; summary of the method: as §1
[5] = target: T1, Angiotensin-converting enzyme (Rattus norvegicus); test: Compound was tested for plasma inhibition of Angiotensin I converting enzyme activity in the conscious rat. Expressed as Inhibition of AI pressor response at 6 hr at a dose of 13 mg/kg po; design: dose 13 mg/kg
Summary of the method: (§3)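 Male conscious normotensive Sprague-Dawley rats (275-390 g), fitted under methohexital (75 mg/kg ip) with femoral arterial and venous catheters for direct blood pressure. Next day, pressor responses to three angiotensin-I challenges (300 ng/kg iv) were recorded. Compound was then given po and AI challenge repeated at scheduled times. Each post-dose response was compared with the mean of the three initial responses.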

[6] = target: T1, Angiotensin-converting enzyme (Rattus norvegicus); test: Compound was tested for plasma inhibition of Angiotensin I converting enzyme activity in the conscious rat. Expressed as Inhibition of AI pressor response at 4 hr at a dose of 13 mg/kg po; design: dose 13 mg/kg; summary of the method: as §3
[7] = target: T1, Angiotensin-converting enzyme (Rattus norvegicus); test: Compound was tested for plasma inhibition of Angiotensin I converting enzyme activity in the conscious rat. Expressed as Inhibition of AI pressor response at 1 hr at a dose of 13 mg/kg po; design: dose 13 mg/kg; summary of the method: as §3
[8] = target: T1, Angiotensin-converting enzyme (Rattus norvegicus); test: Compound was tested for plasma inhibition of Angiotensin I converting enzyme activity in the conscious rat. Expressed as Inhibition of AI pressor response at 2 hr at a dose of 13 mg/kg po; design: dose 13 mg/kg; summary of the method: as §3
[9] = target: T1, Angiotensin-converting enzyme (Rattus norvegicus); test: Compound was tested for plasma inhibition of Angiotensin I converting enzyme activity in the conscious rat. Expressed as Inhibition of AI pressor response at 2 hr at a dose of 12 mg/kg po; design: dose 12 mg/kg; summary of the method: as §2
[10] = target: T1, Angiotensin-converting enzyme (Rattus norvegicus); test: Compound was tested for plasma inhibition of Angiotensin I converting enzyme activity in the conscious rat. Expressed as Inhibition of AI pressor response at 6 hr at a dose of 12 mg/kg po; design: dose 12 mg/kg; summary of the method: as §1
[11] = target: T1, Angiotensin-converting enzyme (Rattus norvegicus); test: Compound was tested for plasma inhibition of Angiotensin I converting enzyme activity in the conscious rat. Expressed as Inhibition of AI pressor response at 4 hr at a dose of 12 mg/kg po; design: dose 12 mg/kg; summary of the method: as §2
[12] = target: T1, Angiotensin-converting enzyme (Rattus norvegicus); test: Compound was tested for plasma inhibition of Angiotensin I converting enzyme activity in the conscious rat. Expressed as Inhibition of AI pressor response at 1 hr at a dose of 12 mg/kg po; design: dose 12 mg/kg; summary of the method: as §2
[13] = target: T1, Angiotensin-converting enzyme (Rattus norvegicus); test: Compound was tested for plasma inhibition of Angiotensin I converting enzyme activity in the conscious rat. Expressed as Inhibition of AI pressor response at 1 hr at a dose of 13.4 mg/kg po; design: dose 13.4 mg/kg; summary of the method: as §2
[14] = target: T1, Angiotensin-converting enzyme (Rattus norvegicus); test: Compound was tested for plasma inhibition of Angiotensin I converting enzyme activity in the conscious rat. Expressed as Inhibition of AI pressor response at 2 hr at a dose of 13.4 mg/kg po; design: dose 13.4 mg/kg; summary of the method: as §2
[15] = target: T1, Angiotensin-converting enzyme (Rattus norvegicus); test: Compound was tested for plasma inhibition of Angiotensin I converting enzyme activity in the conscious rat. Expressed as Inhibition of AI pressor response at 4 hr at a dose of 13.4 mg/kg po; design: dose 13.4 mg/kg; summary of the method: as §1
[16] = target: T1, Angiotensin-converting enzyme (Rattus norvegicus); test: Compound was tested for plasma inhibition of Angiotensin I converting enzyme activity in the conscious rat. Expressed as Inhibition of AI pressor response at 6 hr at a dose of 13.4 mg/kg po; design: dose 13.4 mg/kg; summary of the method: as §1
[17] = target: T1, Angiotensin-converting enzyme (Rattus norvegicus); test: Compound was tested for plasma inhibition of Angiotensin I converting enzyme activity in the conscious rat. Expressed as Inhibition of AI pressor response at 1 hr at a dose of 12.3 mg/kg po; design: dose 12.3 mg/kg; summary of the method: as §2
[18] = target: T1, Angiotensin-converting enzyme (Rattus norvegicus); test: Compound was tested for plasma inhibition of Angiotensin I converting enzyme activity in the conscious rat. Expressed as Inhibition of AI pressor response at 4 hr at a dose of 12.3 mg/kg po; design: dose 12.3 mg/kg; summary of the method: as §2
[19] = target: T1, Angiotensin-converting enzyme (Rattus norvegicus); test: Compound was tested for plasma inhibition of Angiotensin I converting enzyme activity in the conscious rat. Expressed as Inhibition of AI pressor response at 2 hr at a dose of 12.3 mg/kg po; design: dose 12.3 mg/kg; summary of the method: as §2
[20] = target: T1, Angiotensin-converting enzyme (Rattus norvegicus); test: Compound was tested for plasma inhibition of Angiotensin I converting enzyme activity in the conscious rat. Expressed as Inhibition of AI pressor response at 6 hr at a dose of 12.3 mg/kg po; design: dose 12.3 mg/kg; summary of the method: as §1

CCCCOC(=O)[C@H](Cc1ccc(O)cc1)NC(=O)C1(NC(=O)[C@H](SC(=O)CC)C(C)C)CCCC1
inhibition [1]: 39% | inhibition [2]: 47% | inhibition [3]: 71% | inhibition [4]: 56%

CCOC(=O)[C@H](Cc1ccc(O)cc1)NC(=O)C1(NC(=O)[C@H](SC(=O)C2CCCC2)C(C)C)CCCC1
inhibition [5]: 38% | inhibition [6]: 55% | inhibition [7]: 34% | inhibition [8]: 33%

C=CCOC(=O)[C@H](Cc1ccc(O)cc1)NC(=O)C1(NC(=O)[C@H](SC(C)=O)C(C)C)CCCC1
inhibition [9]: 75% | inhibition [10]: 59% | inhibition [11]: 67% | inhibition [12]: 68%

CCOC(=O)[C@H](Cc1ccc(OC(=O)C(C)C)cc1)NC(=O)C1(NC(=O)[C@H](SC(C)=O)C(C)C)CCCC1
inhibition [13]: 73% | inhibition [14]: 75% | inhibition [15]: 63% | inhibition [16]: 46%

CCCOc1ccc(C[C@H](NC(=O)C2(NC(=O)[C@H](SC(C)=O)C(C)C)CCCC2)C(=O)OCC)cc1
inhibition [17]: 90% | inhibition [18]: 72% | inhibition [19]: 80% | inhibition [20]: 68%

Source: ChEMBL document CHEMBL1129264, “Mercaptoacyl dipeptides as orally active dual inhibitors of angiotensin-converting enzyme and neutral endopeptidase” (1996)
